Compound activity from PubChem BioAssay.
SUMO HTRF inh: inhibitors of in vitro SUMOylation cascade, primary screen, biochemical, HTRF, uHTS | SUMO-conjugating enzyme UBC9 (Homo sapiens), P63279 | HTRF SUMOylation assay, SAE1/SAE2 + UBC9 | inhibition, % at 35 µM | 290,000 tested, 0.36% active; in the data active = inhibition above about 50%, passing the limit was not always enough
RBBP9 inhibitor: human RBBP9 inhibitors, primary screen, biochemical, fluorescence polarization, FP-Rh probe, HTS; Serine hydrolase RBBP9 (Homo sapiens), O75884; recombinant RBBP9; AID 1515, 2009; 220,000 tested, 0.2% active; inhibition, % at 7.94 µM;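 active = inhibition above the campaign mean of all tested compounds plus 3 SD, cut at about 14% in these data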;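 also: plate controls were DMSO wells with RBBP9 for no effect and wells lacking RBBP9 protein for full effect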
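Controls: DMSO-treated enzyme wells and wells lacking RBBP9 | Material: RBBP9 protein | Technique: Fluorescence polarization | Replication: Single well per compound, no replicates | Buffer or medium: Tris-NaCl-Pluronic buffer, pH 8.0 | Timing: 30 min compound preincubation, 45 min probe labeling, 25 °C | Read-out basis: Percent inhibition from mP, scaled between DMSO and no-protein wells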
Rin1 Abl inh: inhibitors of Rin1-Abl protein binding, primary screen, biochemical, TR-FRET | inhibition, % at 7.35 µM | Tyrosine-protein kinase ABL1 (Homo sapiens) + Ras and Rab interactor 1 (Homo sapiens), … | 360,000 tested, 0.4% active | AID 588664, 2011; in the data active = inhibition above about 5%, passing the limit was not always enough
UBC13 inh: UBC13 polyubiquitin chain formation inhibitors, primary screen, biochemical, TR-FRET, uHTS; AID 485273, 2010; inhibition, % at 20 µM; 330,000 tested, 0.47% active; in the data active = inhibition above about 45%, passing the limit was not always enough
PREPL inhibitor: PREPL enzyme inhibitors, primary screen, biochemical, fluorescence polarization; inhibition, % at 5.96 µM; 320,000 tested, 0.68% active; recombinant PREPL, fluorescence polarization activity-based probe; AID 2751, 2010; Prolyl endopeptidase-like (Homo sapiens), Q4J6C6; in the data active = inhibition above about 43%;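 also: 0% = enzyme with DMSO and 100% = wells lacking enzyme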
ALR inh: inhibitors of human ALR sulfhydryl oxidase, primary screen, biochemical, H2O2 detection, HRP-luminol luminescence, single point | FAD-linked sulfhydryl oxidase ALR (Homo sapiens), P55789 | purified ALR, DTT oxidation | inhibition, % (concentration not given with the values) | 290,000 tested, 3.8% active | AID 485317, 2010;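 active = mean replicate inhibition above about 79%, with every replicate also reaching it, limit read from the data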
The depositor's hits bear a star. Hits are enriched below; roughly 4.3% of the tested compounds scored in any of these assays.

How did O=C(CNC(=O)c1ccc(Br)o1)NNC(=O)c1ccccc1F do in these assays?
SUMO HTRF inh: 9; Rin1 Abl inh: 2; UBC13 inh: -7; PREPL inhibitor: -1; ALR inh: -2

How did Cc1cc(NC(=O)CSCC(=O)N(c2ccc(F)cc2)C(C(=O)NC2CCCCC2)c2ccc(O)c(O)c2)no1 (stereo unspecified) do in these assays?
SUMO HTRF inh: -9; RBBP9 inhibitor: -5; Rin1 Abl inh: 1; UBC13 inh: 8; PREPL inhibitor: 12; ALR inh: -3

How did CC(=O)Nc1ccc(S(=O)(=O)NNC(=O)COc2cc(C)ccc2C(C)C)cc1 do in these assays?
SUMO HTRF inh: 4; RBBP9 inhibitor: -4; Rin1 Abl inh: -1; UBC13 inh: -16; PREPL inhibitor: 21; ALR inh: 99*

How did Cc1ccc(C)c(S(=O)(=O)N2CCCCC2CCNC(=O)C(=O)NCc2ccccc2)c1 (stereo unspecified) do in these assays?
Rin1 Abl inh: 6; UBC13 inh: -9; PREPL inhibitor: -5

Results for O=C(CCc1ccc(O)cc1)N/N=C/c1coc2ccccc2c1=O ?
SUMO HTRF inh: 14; RBBP9 inhibitor: -4; Rin1 Abl inh: -1; UBC13 inh: 0; PREPL inhibitor: -9; ALR inh: 79*

Results for O=C(CSc1nc2[nH]c(=O)cc(O)c2s1)Nc1cccc(Br)c1 ?
Rin1 Abl inh: 2; UBC13 inh: -11; PREPL inhibitor: -1; ALR inh: 99*

How did Cc1ccc(-n2[nH]c(=O)c3cccnc32)cc1 do in these assays?
SUMO HTRF inh: -2; RBBP9 inhibitor: -1; Rin1 Abl inh: 0; UBC13 inh: 2; PREPL inhibitor: 11; ALR inh: 97*

What do the screens show for `COc1cc2cc(c1Cl)N(C)C(=O)CC(OC(=O)C(C)N(C)C(C)=O)C1(C)OC1C(C)C1CC(O)(NC(=O)O1)C(OC)C=CC=C(C)C2` (stereo unspecified)?
Rin1 Abl inh: 0

What do the screens show for `COCCSc1nnc(NC(=O)C2CC(=O)N(CCc3ccc(F)cc3)C2)s1` (stereo unspecified)?
SUMO HTRF inh: 5; Rin1 Abl inh: 1; UBC13 inh: 7; PREPL inhibitor: 0; ALR inh: 1

How did CNc1nnc(-c2cccc(N(C)C)c2)s1 do in these assays?
SUMO HTRF inh: 39; RBBP9 inhibitor: 0; Rin1 Abl inh: -5; UBC13 inh: -2; PREPL inhibitor: 9; ALR inh: 99*

What do the screens show for `S=C(c1cccs1)N1CCN(c2ccccc2)CC1`?
Rin1 Abl inh: 7

What do the screens show for `CCOC(=O)C1CCCN(c2c(NCCCN(CC)c3ccccc3)c(=O)c2=O)C1` (stereo unspecified)?
SUMO HTRF inh: 5; RBBP9 inhibitor: -8; Rin1 Abl inh: -1; UBC13 inh: 7; PREPL inhibitor: 16; ALR inh: 98*

What do the screens show for `CCOc1nc(Nc2ccc(OC)cc2)nc(N2CCOCC2)n1`?
SUMO HTRF inh: -1; RBBP9 inhibitor: -7; Rin1 Abl inh: 0; UBC13 inh: 0; PREPL inhibitor: 10; ALR inh: -10

Results for Cc1ccc(CN2C(=O)CCC2C(=O)N2CCN(c3ccc(F)cc3)CC2)cc1 (stereo unspecified) ?
SUMO HTRF inh: -10; RBBP9 inhibitor: -14; Rin1 Abl inh: 0; UBC13 inh: -4; PREPL inhibitor: -11; ALR inh: 91*

What do the screens show for `CCCC1C(C(=O)OCC)=C(C)NC(C)=C1C(=O)OCC`?
SUMO HTRF inh: -12; RBBP9 inhibitor: -4; Rin1 Abl inh: 0; UBC13 inh: 10; PREPL inhibitor: 1; ALR inh: 99*

How did CNCC(O)CN(c1ccccc1)c1ccccc1 (stereo unspecified) do in these assays?
SUMO HTRF inh: 9; RBBP9 inhibitor: -1; Rin1 Abl inh: 3; UBC13 inh: 6; PREPL inhibitor: 12; ALR inh: 99*

What do the screens show for `Cc1nc(C)c(-c2ccccc2)c(=O)[nH]1`?
SUMO HTRF inh: 13; RBBP9 inhibitor: -9; Rin1 Abl inh: -1; UBC13 inh: -4; PREPL inhibitor: 9; ALR inh: -5

Results for CCCNC(=O)CSCc1nc(-c2ccc(SC)cc2)oc1C ?
SUMO HTRF inh: 5; RBBP9 inhibitor: -8; Rin1 Abl inh: -3; UBC13 inh: -5; PREPL inhibitor: 8; ALR inh: 99*

Results for COc1cccc(-n2nnnc2SCC(=O)NCc2ccc3c(c2)OCO3)c1 ?
SUMO HTRF inh: 33; RBBP9 inhibitor: 10; Rin1 Abl inh: -2; UBC13 inh: -8; PREPL inhibitor: -15; ALR inh: 1

Results for O=C(Nc1ccc(-c2ccc3nncn3n2)cc1)c1ccc(Br)o1 ?
SUMO HTRF inh: 37; RBBP9 inhibitor: -10; Rin1 Abl inh: -1; UBC13 inh: 4; PREPL inhibitor: -12; ALR inh: -9

Results for O=C(O)C1C(c2ccccc2)C(C(=O)Oc2ccc(O)cc2)C1c1ccccc1 (stereo unspecified) ?
SUMO HTRF inh: 7; RBBP9 inhibitor: 0; Rin1 Abl inh: 0; UBC13 inh: 2; PREPL inhibitor: -5; ALR inh: 94*

How did CC(C)n1nnnc1SCC(=O)N1N=C(c2cccs2)CC1c1cccs1 (stereo unspecified) do in these assays?
Rin1 Abl inh: -2; UBC13 inh: 0; PREPL inhibitor: 11; ALR inh: -5

What do the screens show for `Cn1c(=S)[nH]c2cccnc21`?
SUMO HTRF inh: 6; RBBP9 inhibitor: -12; Rin1 Abl inh: 2; UBC13 inh: 7; PREPL inhibitor: 2; ALR inh: 97*

How did CN1N=C(C(=O)N=c2sc3ccccc3n2C)CCC1=O do in these assays?
Rin1 Abl inh: -4

How did CC(C)CCc1c(O)nc(SCC(=O)N2CCCCCC2)[nH]c1=O do in these assays?
SUMO HTRF inh: 2; Rin1 Abl inh: 0; UBC13 inh: 6; PREPL inhibitor: 3; ALR inh: 87*

How did CCn1c(=O)c(CCC(=O)N2CCN(c3ccccn3)CC2)c(C)c2c(C)nn(-c3ccccc3)c21 do in these assays?
Rin1 Abl inh: -1; UBC13 inh: 6; PREPL inhibitor: -10; ALR inh: -5

Results for CC(C)CC(C)N1CCC(n2nccc2NC(=O)CCc2ccccc2)CC1 (stereo unspecified) ?
SUMO HTRF inh: 2; Rin1 Abl inh: 3; UBC13 inh: 3; PREPL inhibitor: 8; ALR inh: -4

What do the screens show for `Cc1ccc(NC(=O)CSc2nc(=O)cc(N)n2CCc2ccccc2)cc1`?
SUMO HTRF inh: 4; RBBP9 inhibitor: -4; Rin1 Abl inh: 4; UBC13 inh: -3; PREPL inhibitor: -103; ALR inh: 99*
